# Compounds with a hit are over-represented: about 1.8% of the library has one in this group of screens.
# PERK inhibitor = human PERK inhibition, primary cell-based screen; Q9NZJ5; CHO PERK-DD fusion, SEAP luminescence translation reporter; inhibition, % at 5.6 µM; 0.17% of 220,000 active; AID 1416;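 active = inhibition above the mean inhibition of all tested compounds plus 3 SD, set separately per screening campaign, cut at about 2.9% in these data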;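 also: PERK kinase domain activated by AP20187 dimerizer at 100 nM; 0% = DMSO with dimerizer and 100% = rapamycin at 8.4 µM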
# Target sequence (Q9NZJ5 whole entry, looked up, the tested form may be a part): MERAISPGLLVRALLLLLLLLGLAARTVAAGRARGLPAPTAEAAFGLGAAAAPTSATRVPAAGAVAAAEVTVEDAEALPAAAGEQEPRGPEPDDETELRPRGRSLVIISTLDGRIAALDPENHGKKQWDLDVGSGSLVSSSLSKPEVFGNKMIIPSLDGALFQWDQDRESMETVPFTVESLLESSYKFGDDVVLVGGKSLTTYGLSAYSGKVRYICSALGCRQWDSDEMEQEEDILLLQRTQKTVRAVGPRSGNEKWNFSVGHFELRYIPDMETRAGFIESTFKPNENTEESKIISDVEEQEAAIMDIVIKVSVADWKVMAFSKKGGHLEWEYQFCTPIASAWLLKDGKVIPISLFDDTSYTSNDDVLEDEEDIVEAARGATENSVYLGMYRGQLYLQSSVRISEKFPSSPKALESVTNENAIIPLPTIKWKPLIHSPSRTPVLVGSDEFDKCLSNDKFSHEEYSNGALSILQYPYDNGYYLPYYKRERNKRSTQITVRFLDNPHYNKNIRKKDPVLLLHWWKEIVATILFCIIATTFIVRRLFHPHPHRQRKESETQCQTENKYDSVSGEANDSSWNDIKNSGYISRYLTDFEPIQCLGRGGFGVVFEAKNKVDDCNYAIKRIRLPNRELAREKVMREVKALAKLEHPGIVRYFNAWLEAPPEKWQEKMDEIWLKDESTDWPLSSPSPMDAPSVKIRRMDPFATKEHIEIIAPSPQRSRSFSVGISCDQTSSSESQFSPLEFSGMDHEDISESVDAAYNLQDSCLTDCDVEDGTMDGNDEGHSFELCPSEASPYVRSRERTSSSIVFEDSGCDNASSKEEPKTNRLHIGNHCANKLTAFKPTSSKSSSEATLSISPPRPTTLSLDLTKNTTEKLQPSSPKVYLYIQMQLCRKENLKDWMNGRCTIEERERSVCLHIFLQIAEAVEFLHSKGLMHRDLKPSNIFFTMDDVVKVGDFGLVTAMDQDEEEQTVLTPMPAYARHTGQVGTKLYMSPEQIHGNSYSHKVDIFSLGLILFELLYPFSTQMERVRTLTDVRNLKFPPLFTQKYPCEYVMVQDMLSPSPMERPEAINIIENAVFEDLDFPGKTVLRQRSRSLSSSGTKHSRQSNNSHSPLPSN
# STAT3 inh-1 = STAT3 signaling inhibition; U3A cells, IL-6 STAT3-luciferase reporter, luminescence; host cell line lacks STAT1; inhibition, % at 5.5 µM; 0.89% of 190,000 active;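 active = inhibition above the mean inhibition across all screened compounds plus 3 SD, cut at about 44% in these data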;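 also: 0% = DMSO only wells and 100% = 100 µM nifuroxazide control wells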
# STAT1 inh = inhibitors of IFN-gamma induced STAT1 signaling; inhibition, % at 5.5 µM; NIH 3T3 STAT1-luciferase reporter, luminescence; 0.35% of 200,000 active;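 active = inhibition above a set limit, the mean inhibition across all tested compounds plus 3 SD, cut at about 34% in these data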;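 also: 0% = IFN-gamma with DMSO and 100% = IFN-gamma with 300 µM nifuroxazide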
# STAT3 act = STAT3 signaling activation; 0.91% of 190,000 active; U3A cells, IL-6 STAT3-luciferase reporter, luminescence; 100% = signal with IL-6 EC80 alone; activation (% of control), % at 5.6 µM;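 active = activation above the screen-wide mean of compound activation plus 3 SD, cut at about 130% in these data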;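 also: 0% = background luminescence of wells with medium and substrate only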
#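 system = STAT3-luciferase reporter U3A cells | reagent = IL-6 stimulus at 33 ng/mL final | timing = 1 h compound pre-exposure, 6 h IL-6 stimulation, 37 °C | measured by = luminescence | evaluation = % activation versus median of IL-6-stimulated wells | control set = IL-6-only wells as 100% reference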
# STAT3 inh-2 = confirmation of STAT3 signaling inhibitors; shares compounds with STAT3 inh-1; U3A cells, IL-6 STAT3 luciferase reporter, luminescence; cell line lacks STAT1; inhibition, % at 5.7 µM; 45% of 1,200 active; AID 1265;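 active = inhibition above the hit cutoff computed for the primary STAT3 screen, cut at about 44% in these data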;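 also: 0% = IL-6 plus DMSO and 100% = IL-6 plus nifuroxazide control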
# NFkB inh 2 = NF-kappaB inhibition in STAT3 inhibitor counter-screen; 36% of 1,200 active; inhibition, % at 5.7 µM; HEK293T NF-kB luciferase reporter, TNF-alpha induced; shares compounds with STAT3 inh-1;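 active = inhibition above the mean of solvent-only control wells plus 3 SD, cutoff set per campaign, cut at about 13% in these data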;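 also: 0% = TNF-alpha with DMSO and 100% = TNF-alpha with MG high control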
# STAT1 inh 2 = inhibits STAT1, counter-screen to STAT3 inhibitors | inhibition, % at 5.7 µM | AID 1317 | NIH 3T3 STAT1-luciferase reporter, IFN-gamma induced, luminescence | shares compounds with STAT3 inh-1 | 27% of 1,200 active;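 active = inhibition above the mean plus 3 SD of solvent-only control wells, limit set per screening run, cut at about 16% in these data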;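 also: 0% = DMSO with IFN-gamma and 100% = nifuroxazide control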
# Active calls of the source: *; x = no result shown.
SMILES,PERK inhibitor,STAT3 inh-1,STAT1 inh,STAT3 act,STAT3 inh-2,NFkB inh 2,STAT1 inh 2
Cc1nn(C)c(=O)n1N(C)c1ncc(C(F)(F)F)cc1Cl,1,4,3,100,x,x,x
COc1ccc(Br)cc1/C(C)=N/NC1=NCCN1,-1,54*,18,54,47*,13,12
O=C(/C=C/c1ccc(Cl)cc1)Nc1ccc(CN2CCOCC2)cc1,-1,45*,4,60,62*,14*,6
O=C(CSc1nnc(-c2ccccc2)o1)Nc1ccccc1F,0,45*,-20,68,27,-26,-66
COc1ccc(C(=O)Nc2ccc(-c3ccc(C)o3)cc2)cc1S(=O)(=O)N1CCOCC1,-1,70*,0,45,71*,28*,1
O=C(COC(=O)C1CC(O)CN1C(=O)Oc1ccccc1)c1ccc(Br)cc1 (stereo not given),1,-8,-1,105,x,x,x
Cc1cccc(-n2ncc3c(N4CCCC4)ncnc32)c1,-1,67*,-9,45,29,-13,-80
CCOC(=O)c1ccc(NC(=O)c2ccc(CN3CCOCC3)cc2)cc1,0,68*,7,45,69*,12,7
COc1ccc(N=c2scc(-c3ccc(OC)cc3)n2CCO)cc1,0,52*,-3,60,29,-2,-10
CCc1ccccc1NNC(=O)c1snnc1C,1,x,x,x,x,x,x
Cn1c2ccc(F)cc2c2ncn(CCN3CCOCC3)c(=O)c21,-2,6,-4,97,x,x,x
Cc1cc(C(=O)CSc2nnc(-c3cccc(F)c3)n2N)c(C)n1Cc1ccc2c(c1)OCO2,0,47*,14,65,39,13,10
CC(C)c1ccc(/C=C/C(=O)NC2=NCCS2)cc1,1,68*,6,43,31,-23,-92
c1ccc(-c2ccccc2-c2nc(-c3cccnc3)no2)cc1,0,5,0,97,x,x,x
CC(=O)OCC(=O)Nc1ccc([N+](=O)[O-])cc1Cl,0,4,-4,101,x,x,x
Cc1ccc(S(=O)(=O)NCCCC(=O)O)cc1,1,6,-13,99,x,x,x
Cc1ccc(C(=O)O/N=C\c2ccc(N3CCOCC3)c([N+](=O)[O-])c2)cc1,0,-1,-5,108,x,x,x
CC(C)Cn1c2c(c(O)c(C(=O)Nc3ccc(F)cc3)c1=O)CCCC2,2,2,-2,101,x,x,x
Cn1cc(C(=O)c2ccc(Cl)cc2)cc1-c1nc2ccccc2n1C,-1,46*,16,66,32,-3,6
COc1ccc(-n2cc(-c3ccc(C)cc3)[n+]3c2SCC3)cc1,0,69*,22,43,75*,7,23*
Cn1nnnc1SCC(=O)N1CCN(S(=O)(=O)c2ccc(Cl)cc2)CC1,2,2,3,105,x,x,x
CC(C)N(C(=O)Cn1cc(SCC(N)=O)c2ccccc21)C(C)C,0,-2,-4,104,x,x,x
COc1cc(/C=N/NC(=O)c2cccc([N+](=O)[O-])c2)ccc1OCc1ccccc1,-1,19,-2,89,x,x,x
Clc1ccc(-n2ncc3c(N4CCCCCC4)ncnc32)cc1,1,87*,2,29,71*,49*,12
O=C(Nc1ccc(CN2CCOCC2)cc1)c1cc2ccccn2n1,-1,76*,18,41,27,-2,-50
SMILES,PERK inhibitor,STAT3 inh-1,STAT1 inh,STAT3 act,STAT3 inh-2,NFkB inh 2,STAT1 inh 2
CN(CCC#N)c1ccc(/C=C(\C#N)c2ccccn2)cc1,-1,49*,-46,58,23,-7,-88
CC(=O)c1c(C)[nH]c(C(=O)COc2cc(C)ccc2C(C)C)c1C,-1,68*,27,45,73*,21*,22*
CCOC(=O)c1oc2ccc(S(=O)(=O)n3nc(-c4ccccc4)cc3N)cc2c1C,1,54*,21,60,40,13*,12
O=c1cc(CSc2nnc(-c3cccs3)n2Cc2ccccc2)nc2sc3ccccc3n12,0,60*,23,53,57*,12,23*
NC(=O)c1ccsc1NC(=O)COC(=O)Cc1cccc2ccccc12,0,75*,18,37,74*,19*,20*
O=C(Nc1cccc(Cl)c1)Nc1ccccc1C(=O)O,2,x,x,x,x,x,x
O=c1c2cccc3c2c(nn1CN1CCOCC1)-c1ccccc1-3,-1,35,-20,73,x,x,x
Cc1ccc2nc(-c3ccc(NC(=O)COC(=O)c4ccc(=O)[nH]c4)cc3)sc2c1,-1,56*,-40,53,11,-21,-82
O=C/C(=C\Nc1ccc(S(=O)(=O)CCO)cc1)c1nc2cc(Cl)ccc2o1,1,-6,-11,106,x,x,x
Cc1cccc(C(=O)O/N=C(\N)c2ccc(Br)cc2)c1,-1,-25,-23,122,x,x,x
CCn1ccnc1CN1CCc2c([nH]c3ccccc23)C1CC(C)C (stereo not given),-1,-23,2,122,x,x,x
Clc1ccc(OCc2cc(-c3ccccc3)no2)c(Cl)c1,-1,76*,31,41,46*,1,-76
Nc1nc[nH]c(=O)c1N=Cc1ccccc1,1,x,x,x,x,x,x
O=S(=O)(NC1c2cccc3cccc(c23)C1N1CCNCC1)c1ccccc1 (stereo not given),0,1,-4,105,x,x,x
Cc1nn(-c2ccc(F)cc2)c2nc(N)c(C#N)c(-c3cccs3)c12,0,-8,-2,110,x,x,x
COc1ccc(CNc2cc(C)nc3ncnn23)c(OC)c1,-1,67*,13,45,52*,17*,17*
CC1=NN(C(=O)c2ccc(Cn3ccc([N+](=O)[O-])n3)cc2)C(O)(C(F)(F)F)C1 (stereo not given),0,6,8,97,x,x,x
CCN(CC)S(=O)(=O)c1ccc(Oc2ccc(S(=O)(=O)N(CC)CC)cc2)cc1,-1,78*,28,35,68*,27*,26*
O=C(Nc1ccc(Oc2cccnc2)cc1)c1ccc([N+](=O)[O-])cc1,0,69*,12,45,65*,23*,1
Cc1nn(C(C)C(=O)O)c(=O)c2ccccc12 (stereo not given),1,1,-5,101,x,x,x
O=S(=O)(CCN1CCSCC1)c1ccccc1,0,x,x,x,x,x,x
COCC1CCN(C(=O)c2cc(COc3ccc4ncccc4c3)on2)CC1,1,55*,30,55,53*,22*,23*
Cc1ccc(C(=O)/C=C2\NCC(C)NC2=O)cc1 (stereo not given),0,65*,-11,46,25,-6,-85
